{"source": "ChEMBL document CHEMBL5661969", "about": "“Preclinical evaluation of a potent novel DNA-dependent protein kinase inhibitor NU7441” (Cancer Res, 2006)", "key": {"[1]": {"target": "T1, DNA-dependent protein kinase catalytic subunit (Homo sapiens, UniProt P78527)", "T1 sequence (P78527 whole entry)": "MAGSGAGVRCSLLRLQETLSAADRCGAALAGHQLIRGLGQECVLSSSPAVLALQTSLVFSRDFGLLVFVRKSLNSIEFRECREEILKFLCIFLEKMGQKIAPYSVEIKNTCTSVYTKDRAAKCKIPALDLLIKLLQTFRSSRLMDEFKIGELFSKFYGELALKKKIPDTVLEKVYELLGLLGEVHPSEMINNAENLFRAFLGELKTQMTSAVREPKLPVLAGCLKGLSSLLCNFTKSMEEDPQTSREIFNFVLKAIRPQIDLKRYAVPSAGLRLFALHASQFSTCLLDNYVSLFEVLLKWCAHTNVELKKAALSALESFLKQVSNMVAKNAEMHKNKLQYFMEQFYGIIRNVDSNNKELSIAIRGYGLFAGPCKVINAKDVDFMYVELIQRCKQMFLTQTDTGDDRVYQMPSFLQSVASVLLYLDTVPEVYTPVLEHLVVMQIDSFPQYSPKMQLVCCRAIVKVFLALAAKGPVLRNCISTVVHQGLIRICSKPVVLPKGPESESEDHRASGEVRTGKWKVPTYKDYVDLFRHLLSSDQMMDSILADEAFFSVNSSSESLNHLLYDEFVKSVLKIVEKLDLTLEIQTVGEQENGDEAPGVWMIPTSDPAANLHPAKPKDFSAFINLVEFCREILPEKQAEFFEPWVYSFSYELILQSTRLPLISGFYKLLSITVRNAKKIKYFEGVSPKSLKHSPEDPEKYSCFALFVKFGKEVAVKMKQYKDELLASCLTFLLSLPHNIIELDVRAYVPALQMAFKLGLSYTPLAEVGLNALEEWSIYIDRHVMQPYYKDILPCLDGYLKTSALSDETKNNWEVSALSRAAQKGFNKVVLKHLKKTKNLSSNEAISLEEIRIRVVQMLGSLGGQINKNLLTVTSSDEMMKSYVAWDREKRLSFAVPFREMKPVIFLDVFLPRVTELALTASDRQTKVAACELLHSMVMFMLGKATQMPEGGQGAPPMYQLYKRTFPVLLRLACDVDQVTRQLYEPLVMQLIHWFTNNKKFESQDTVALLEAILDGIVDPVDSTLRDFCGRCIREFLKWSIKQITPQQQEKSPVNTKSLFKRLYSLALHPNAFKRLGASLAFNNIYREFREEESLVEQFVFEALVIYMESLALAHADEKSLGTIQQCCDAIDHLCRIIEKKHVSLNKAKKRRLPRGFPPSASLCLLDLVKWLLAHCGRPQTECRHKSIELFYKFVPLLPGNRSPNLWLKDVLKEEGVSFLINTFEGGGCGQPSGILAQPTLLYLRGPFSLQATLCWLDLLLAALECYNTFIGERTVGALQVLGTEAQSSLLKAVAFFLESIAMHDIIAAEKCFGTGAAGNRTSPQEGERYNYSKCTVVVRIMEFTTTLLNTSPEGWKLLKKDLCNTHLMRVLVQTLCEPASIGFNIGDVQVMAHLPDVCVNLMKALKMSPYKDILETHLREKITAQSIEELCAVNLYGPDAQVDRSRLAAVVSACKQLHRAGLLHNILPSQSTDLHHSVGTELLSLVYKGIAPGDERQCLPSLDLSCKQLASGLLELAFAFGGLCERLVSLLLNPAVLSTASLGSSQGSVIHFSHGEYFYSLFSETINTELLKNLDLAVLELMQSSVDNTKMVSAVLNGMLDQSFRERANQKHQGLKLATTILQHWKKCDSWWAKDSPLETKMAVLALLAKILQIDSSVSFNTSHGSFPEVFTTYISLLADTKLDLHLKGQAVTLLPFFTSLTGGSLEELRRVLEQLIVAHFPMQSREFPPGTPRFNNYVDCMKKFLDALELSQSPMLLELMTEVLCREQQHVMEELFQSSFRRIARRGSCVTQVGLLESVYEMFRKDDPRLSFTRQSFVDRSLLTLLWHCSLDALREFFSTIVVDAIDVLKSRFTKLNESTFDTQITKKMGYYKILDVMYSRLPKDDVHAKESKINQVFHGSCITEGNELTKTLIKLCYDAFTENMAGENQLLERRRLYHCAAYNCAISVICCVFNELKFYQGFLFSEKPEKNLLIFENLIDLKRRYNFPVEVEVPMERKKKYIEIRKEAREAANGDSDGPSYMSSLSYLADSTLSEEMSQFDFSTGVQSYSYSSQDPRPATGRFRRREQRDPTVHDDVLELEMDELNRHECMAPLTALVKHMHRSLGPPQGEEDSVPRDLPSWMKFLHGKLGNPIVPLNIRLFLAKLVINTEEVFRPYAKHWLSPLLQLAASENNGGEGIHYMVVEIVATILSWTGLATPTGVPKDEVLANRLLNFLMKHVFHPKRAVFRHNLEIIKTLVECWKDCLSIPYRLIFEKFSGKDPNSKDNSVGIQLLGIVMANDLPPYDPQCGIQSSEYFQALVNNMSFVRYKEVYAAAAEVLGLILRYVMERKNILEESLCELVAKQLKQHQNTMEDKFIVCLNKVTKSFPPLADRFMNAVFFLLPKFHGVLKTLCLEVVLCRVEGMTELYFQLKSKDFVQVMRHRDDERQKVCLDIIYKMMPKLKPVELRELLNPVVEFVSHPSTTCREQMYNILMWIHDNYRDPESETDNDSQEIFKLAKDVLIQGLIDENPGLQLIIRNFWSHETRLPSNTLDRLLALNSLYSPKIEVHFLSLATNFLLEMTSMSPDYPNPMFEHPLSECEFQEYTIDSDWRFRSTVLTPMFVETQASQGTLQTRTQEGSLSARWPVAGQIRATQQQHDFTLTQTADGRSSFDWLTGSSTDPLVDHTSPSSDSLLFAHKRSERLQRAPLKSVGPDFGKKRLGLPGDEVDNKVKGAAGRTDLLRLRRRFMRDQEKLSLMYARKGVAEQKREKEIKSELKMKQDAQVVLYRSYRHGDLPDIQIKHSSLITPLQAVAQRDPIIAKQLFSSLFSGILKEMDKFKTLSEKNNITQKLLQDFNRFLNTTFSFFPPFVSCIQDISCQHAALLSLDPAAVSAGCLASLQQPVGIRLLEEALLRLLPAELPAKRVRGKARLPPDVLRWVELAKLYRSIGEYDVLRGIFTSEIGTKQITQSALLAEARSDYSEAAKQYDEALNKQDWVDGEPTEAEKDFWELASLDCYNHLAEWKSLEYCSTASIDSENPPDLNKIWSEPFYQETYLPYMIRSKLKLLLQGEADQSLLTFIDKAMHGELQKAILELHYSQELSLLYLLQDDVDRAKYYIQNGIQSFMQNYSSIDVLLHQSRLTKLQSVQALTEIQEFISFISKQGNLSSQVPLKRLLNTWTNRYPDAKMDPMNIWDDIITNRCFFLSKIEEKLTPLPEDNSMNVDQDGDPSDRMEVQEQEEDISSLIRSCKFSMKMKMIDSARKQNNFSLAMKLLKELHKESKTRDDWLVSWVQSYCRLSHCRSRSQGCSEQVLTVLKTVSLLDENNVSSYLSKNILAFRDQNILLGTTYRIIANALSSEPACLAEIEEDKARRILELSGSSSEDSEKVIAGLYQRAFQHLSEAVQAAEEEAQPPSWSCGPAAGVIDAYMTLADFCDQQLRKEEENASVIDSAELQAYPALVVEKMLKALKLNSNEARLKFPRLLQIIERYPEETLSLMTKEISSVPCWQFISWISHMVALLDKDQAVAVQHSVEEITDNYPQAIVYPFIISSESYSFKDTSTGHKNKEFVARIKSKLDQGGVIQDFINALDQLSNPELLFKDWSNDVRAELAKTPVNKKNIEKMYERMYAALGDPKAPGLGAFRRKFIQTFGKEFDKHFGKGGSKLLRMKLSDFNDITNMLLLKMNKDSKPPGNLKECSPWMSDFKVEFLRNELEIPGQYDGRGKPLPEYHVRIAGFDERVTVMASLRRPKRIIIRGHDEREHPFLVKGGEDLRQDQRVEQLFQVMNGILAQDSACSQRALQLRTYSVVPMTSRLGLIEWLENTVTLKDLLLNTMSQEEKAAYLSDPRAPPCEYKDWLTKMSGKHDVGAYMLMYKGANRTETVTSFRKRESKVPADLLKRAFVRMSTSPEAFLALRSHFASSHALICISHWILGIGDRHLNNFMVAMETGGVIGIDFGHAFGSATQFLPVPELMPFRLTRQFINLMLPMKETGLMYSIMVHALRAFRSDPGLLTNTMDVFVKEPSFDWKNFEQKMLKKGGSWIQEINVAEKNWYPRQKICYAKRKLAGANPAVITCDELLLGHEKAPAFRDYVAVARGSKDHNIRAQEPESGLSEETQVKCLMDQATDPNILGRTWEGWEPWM", "assay": "Inhibition of DNA-PK in human SW480 cells assessed potentiation of ionizing radiation-induced cytotoxicity by measuring ratio of cytotoxic agent required to kill 90% of the cells in the absence and presence of compound", "format": "cell-based"}, "[2]": {"assay": "Cytotoxicity against Chinese hamster DNA-PK deficient V3 cells assessed as increase in etoposide-induced cytotoxicity by measuring fold change in etoposide LD90 at 10 umol/L measured after 16 hrs by crystal violet staining based assay relative to etoposide alone", "format": "toxicity, cell-based, Cricetulus griseus", "settings": "v3, 16 h, 10 µM, dose 10 µmol/L"}, "[3]": {"assay": "(§1) Inhibition of ATM in Chinese hamster DNA-PK proficient V3-YAC cells assessed as potentiation of etoposide-induced cytotoxicity by measuring fold change in etoposide LD90 at 10 umol/L measured after 16 hrs by crystal violet staining based assay relative to etoposide alone", "design": "species or system Cricetulus griseus", "settings": "dose 10 µmol/L, condition cancer"}, "[4]": {"assay": "as §1, with “ionizing radiation-induced” for “etoposide-induced”, “radiation” for “etoposide”, “umol/L preincubated for 1 hr followed by gamma-irradiation and” for “umol/L”", "design": "species or system Cricetulus griseus", "settings": "dose 10 µmol/L; time 17 hrs; condition cancer"}, "[5]": {"target": "T1, DNA-dependent protein kinase catalytic subunit", "assay": "Inhibition of DNA-PK in human HCT-116 cells assessed as potentiation of ionizing radiation-induced cytotoxicity relative to radiation alone", "format": "cell-based"}, "[6]": {"target": "T1, DNA-dependent protein kinase catalytic subunit", "assay": "Inhibition of DNA-PK in human HCT-116 cells assessed as potentiation of etoposide-induced cytotoxicity relative to etoposide alone", "format": "cell-based"}, "SW-620 [7]": {"tested_on": "SW-620", "assay": "Cell cycle arrest in human SW620 cells assessed as reduction in S-phase cell population at 10 nM measured after 16 hrs by propidium iodide staining based flow cytometry", "format": "functional"}, "SW-620 [8]": {"tested_on": "SW-620", "assay": "Cell cycle arrest in human SW620 cells assessed as increase in G2-M-phase cell population at 10 nM measured after 16 hrs by propidium iodide staining based flow cytometry relative to control", "format": "functional"}, "SW-620 [9]": {"tested_on": "SW-620", "assay": "Antitumor activity against human SW620 cells xenografted in athymic nude CD1 mouse assessed as tumor growth delay at 11.35 mg/kg, ip administered 5 times daily for 5 days", "format": "functional", "settings": "time 5 day"}, "[10]": {"assay": "Toxicity in human SW620 cell xenografted athymic nude CD1 mouse assessed as maximum body weight loss at 11.35 mg/kg, ip administered 5 times daily for 5 days relative to control", "format": "organism-based, SW-620", "settings": "in vivo, 120 h, time 5 day"}, "SW-620 [11]": {"tested_on": "SW-620", "assay": "Cell cycle arrest in human SW620 cells assessed as reduction in S-phase cell population at 0.1 uM measured after 16 hrs by propidium iodide staining based flow cytometry", "format": "functional"}, "[12]": {"assay": "Selectivity ratio of LD90 for cytotoxicity against Chinese hamster DNA-PK proficient V3-YAC cells to LD90 for cytotoxicity against Chinese hamster DNA-PK deficient V3 cells", "format": "toxicity, cell-based, Cricetulus griseus", "summary_of_the_method": "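Clonogenic survival of V3 and V3-YAC Chinese hamster ovary cells, RPMI/10% FBS, V3-YAC kept under G-418 at 500 μg/mL. Colonies read 10–14 days later. LD90 is the dose or concentration killing 90%, and the LD90 ratio gives the fold change.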"}, "SW-620 [13]": {"tested_on": "SW-620", "assay": "Induction of DNA damage in human SW620 cells assessed as increase in formation of gamma-H2AX phosphorylation foci per cell at 1 umol/L preincubated for 1 hr followed by compound washout and measured after 30 mins by DAPI staining based immunofluorescence microscopic analysis", "format": "functional", "settings": "dose 1 µmol/L", "summary_of_the_method": "(§2)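 SW620 cells on coverslips at 50–70% confluence, preincubated 1 h ± 1 μmol/L agent, then 1 μmol/L etoposide for 1 h, washed three times, and kept ± agent for up to 24 h. Fixation in −20 °C methanol, then anti-γH2AX Ser139 antibody with FITC secondary and DAPI mounting. Foci counted in 30 nuclei from three areas per sample, in triplicate.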"}, "SW-620 [14]": {"tested_on": "SW-620", "assay": "Cell cycle arrest in human SW620 cells assessed as increase in G2-M-phase cell population at 0.1 uM measured after 16 hrs by propidium iodide staining based flow cytometry relative to control", "format": "functional"}, "SW-620 [15]": {"tested_on": "SW-620", "assay": "Induction of DNA damage in human SW620 cells assessed as loss of gamma-H2AX phosphorylation foci formation at 1 umol/L preincubated for 1 hr followed by compound washout and measured after 4 hrs by DAPI staining based immunofluorescence microscopic analysis relative to control", "format": "functional", "settings": "dose 1 µmol/L, at 1 µM", "summary_of_the_method": "as §2"}, "[16]": {"assay": "Cytotoxicity against Chinese hamster DNA-PK proficient V3-YAC cells assessed as reduction in cell survival measured after 16 hrs by crystal violet staining based assay", "format": "toxicity, Cricetulus griseus", "summary_of_the_method": "(§3)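 V3 (DNA-PKcs-deficient CHO) and V3-YAC (human DNA-PKcs YAC, kept on G-418 500 μg/mL) cells were grown in RPMI/10% FBS. Exponential cells were exposed to agent in 0.5% DMSO for 16 h, then trypsinized and reseeded at 100–100,000 per dish in drug-free medium. Colonies were stained with crystal violet after 10–14 days and counted. Survival is relative to 0.5% DMSO controls.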"}, "[17]": {"assay": "Cytotoxicity against Chinese hamster DNA-PK deficient V3 cells assessed as reduction in cell survival measured after 16 hrs by crystal violet staining based assay", "format": "toxicity, Cricetulus griseus", "settings": "v3, 16 h", "summary_of_the_method": "as §3"}, "SW-620 [18]": {"tested_on": "SW-620", "assay": "Induction of DNA damage in human SW620 cells assessed as loss of gamma-H2AX phosphorylation foci formation at 1 umol/L preincubated for 1 hr followed by compound washout and measured after 16 hrs by DAPI staining based immunofluorescence microscopic analysis relative to control", "format": "functional", "settings": "dose 1 µmol/L, at 1 µM", "summary_of_the_method": "as §2"}}, "note": "Calls of active or inactive are those of the source. The rule behind the calls is not given here.", "data": [{"smiles": "O=c1cc(N2CCOCC2)oc2c(-c3ccccc3)cccc12", "values": [{"measurement": "Ratio", "setting": "[1]", "result": 1.9}]}, {"smiles": "O=c1cc(-c2cccc3c2Sc2ccccc2S3)oc(N2CCOCC2)c1", "note": "[KU-55933]", "values": [{"measurement": "fold change (FC)", "setting": "[2]", "result": 6}, {"measurement": "fold change (FC)", "setting": "[3]", "result": 6}, {"measurement": "fold change (FC)", "setting": "[4]", "result": 2}]}, {"smiles": "CC(=O)c1ccc(N2CCOCC2)cc1O", "values": [{"measurement": "fold change (FC)", "setting": "[5]", "result": 4}, {"measurement": "fold change (FC)", "setting": "[6]", "result": 15}]}, {"smiles": "COc1cccc2c1C(=O)c1c(O)c3c(c(O)c1C2=O)C[C@@](O)(C(=O)CO)C[C@@H]3O[C@H]1C[C@H](N)[C@H](O)[C@H](C)O1", "note": "[DOXORUBICIN]", "values": [{"measurement": "Activity", "setting": "SW-620 [7]", "result": "Active"}, {"measurement": "Activity", "setting": "SW-620 [8]", "result": 158, "unit": "%"}]}, {"smiles": "COc1cc([C@@H]2c3cc4c(cc3[C@@H](O[C@@H]3O[C@@H]5CO[C@@H](C)O[C@H]5[C@H](O)[C@H]3O)[C@H]3COC(=O)[C@H]23)OCO4)cc(OC)c1OP(=O)(O)O", "note": "[ETOPOSIDE PHOSPHATE]", "values": [{"measurement": "Time", "setting": "SW-620 [9]", "result": 2.7, "unit": "days"}, {"measurement": "Activity", "setting": "[10]", "result": 6, "unit": "%"}]}, {"smiles": "COc1cc([C@@H]2c3cc4c(cc3[C@@H](O[C@@H]3O[C@@H]5CO[C@@H](C)O[C@H]5[C@H](O)[C@H]3O)[C@H]3COC(=O)[C@H]23)OCO4)cc(OC)c1O", "note": "[ETOPOSIDE]", "values": [{"measurement": "Activity", "setting": "SW-620 [11]", "result": "Active"}, {"measurement": "selectivity ratio", "setting": "[12]", "result": 3}, {"measurement": "Activity", "setting": "SW-620 [13]", "result": 22}, {"measurement": "Activity", "setting": "SW-620 [14]", "result": 83, "unit": "%"}, {"measurement": "Activity", "setting": "SW-620 [15]", "result": 39, "unit": "%"}, {"measurement": "LD90", "setting": "[16]", "result": 1.8, "unit": "µmol/L"}, {"measurement": "LD90", "setting": "[17]", "result": 0.6, "unit": "µmol/L"}, {"measurement": "Activity", "setting": "SW-620 [18]", "result": 5.3, "unit": "%"}]}, {"smiles": "COC[C@H]1OC(=O)c2coc3c2[C@@]1(C)C1=C(C3=O)[C@@H]2CCC(=O)[C@@]2(C)C[C@H]1OC(C)=O", "values": [{"measurement": "Ratio", "setting": "[1]", "result": 2.8}]}]}
